Assay results from different studies.
Each line is one published result; the experiments were not run side by side.
Target: Serine/threonine-protein kinase tousled-like 1 (TLK1, Homo sapiens, UniProt Q9UKI8)
Residues used in one study (Q9UKI8 1-766): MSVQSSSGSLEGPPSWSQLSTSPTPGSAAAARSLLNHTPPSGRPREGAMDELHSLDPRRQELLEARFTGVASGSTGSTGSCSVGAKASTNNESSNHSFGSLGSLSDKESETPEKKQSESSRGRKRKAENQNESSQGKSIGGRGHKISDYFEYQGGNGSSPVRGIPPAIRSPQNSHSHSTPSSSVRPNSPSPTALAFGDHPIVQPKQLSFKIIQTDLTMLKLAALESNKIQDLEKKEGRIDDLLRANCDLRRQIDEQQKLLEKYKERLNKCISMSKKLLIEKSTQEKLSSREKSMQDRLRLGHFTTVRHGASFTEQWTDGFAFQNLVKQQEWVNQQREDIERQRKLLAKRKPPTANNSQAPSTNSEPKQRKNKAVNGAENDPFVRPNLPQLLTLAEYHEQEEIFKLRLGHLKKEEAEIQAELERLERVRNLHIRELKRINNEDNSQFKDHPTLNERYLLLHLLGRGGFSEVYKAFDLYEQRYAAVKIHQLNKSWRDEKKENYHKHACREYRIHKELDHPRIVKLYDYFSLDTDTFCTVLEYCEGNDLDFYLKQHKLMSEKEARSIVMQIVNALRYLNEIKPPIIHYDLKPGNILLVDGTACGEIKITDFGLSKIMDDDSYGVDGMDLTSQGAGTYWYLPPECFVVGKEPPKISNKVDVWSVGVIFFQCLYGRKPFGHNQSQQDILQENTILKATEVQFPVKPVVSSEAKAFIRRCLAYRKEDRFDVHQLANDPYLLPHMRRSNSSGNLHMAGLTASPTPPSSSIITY

| SMILES | assay | setting | remaining binding [%] |
| --- | --- | --- | --- |
| CCc1ccccc1C(=O)Nc1n[nH]c2c(C)c(F)c(C3C(C#N)=C(C)N(C)C(C)=C3C#N)cc12 | cell-free assay, competition with immobilised ligand | 1 µM | 100 |
| Nc1ncc2c(n1)-c1c([nH]c3ccc(C#CC4CC4)cc13)CCCC2 | binding, competition with immobilised ligand | 1 µM | 87 |
| COc1cnc(Nc2cccc(S(N)(=O)=O)c2)nc1N1CCN(c2ccccc2)CC1 | binding, competition with immobilised ligand | 1 µM | 80 |
| CN(C)C(=O)Cn1cc(-c2nc([C@@](C)(c3ccc(-c4cnc(N)nc4)cc3)C3CC3)no2)cn1 | cell-free assay, competition with immobilised ligand | 1 µM | 100 |
| Cc1cnn2ncc(-c3ccnc(N(C)C)n3)c2c1 | binding | 1 µM | 75 |
| C=CC(=O)N1CCC(C(=O)NCC(=O)N2CCN(c3nc(-c4cnc(N)nc4C(F)F)nc(N4CCOCC4)n3)CC2)CC1 | binding, competition with immobilised ligand | 1 µM | 99 |
| O=C(NCCCN1CCOCC1)c1ccc(Nc2ncc(Cl)c(-c3ccc(Cl)s3)n2)cc1 | binding, competition with immobilised ligand | 1 µM | 75 |
| O=C(Nc1c[nH]nc1C(=O)NC1CCNCC1)c1cc(F)cc(F)c1 | binding, competition with immobilised ligand | 1 µM | 100 |
| CN(C)c1nccc(-c2cnn3ncccc23)n1 | binding | 1 µM | 92 |
| O=C(c1ccc(Nc2nccc(-c3cc4ccccc4s3)n2)cc1)N1CCC(N2CCCC2)CC1 | binding, competition with immobilised ligand | 1 µM | 12 |
| C[C@@H](c1ccc(-n2cnc3c(N)ncnc32)cc1)N1CCc2nn(C)c(Cc3ccccc3)c2C1=O | binding, competition with immobilised ligand | 0.1 µM | 81 |
| O=C(c1ccc(Nc2ncc(Cl)c(-c3ccc(Cl)s3)n2)cc1)N1CCC(N2CCCC2)CC1 | binding, competition with immobilised ligand | 1 µM | 32 |
| CCS(=O)(=O)c1cc2cc(C[C@](O)(CC(C)(C)c3ccc(F)cc3C(N)=O)C(F)(F)F)[nH]c2cn1 | cell-free assay, competition with immobilised ligand | 1 µM | 75 |
| COc1ccnn2ncc(-c3ccnc(N(C)C)n3)c12 | binding | 1 µM | 100 |
| CC(=O)Nc1c(C(C)=O)c(=O)n(C)c2nc(-c3ccc(Cl)cc3Cl)c(-c3ccc(Cl)cc3)cc12 | cell-free assay, competition with immobilised ligand | 1 µM | 100 |
| CN(CCCC(F)(F)F)c1nccc(-c2cnn3ncccc23)n1 | binding | 1 µM | 100 |
| CCC(=O)N[C@@H]1CC[C@H](C(=O)N(C)c2ccc(-c3nc4ccccc4o3)cc2)C1 | cell-free assay, competition with immobilised ligand | 1 µM | 100 |
| CNC(=O)[C@@H]1CC[C@@H](n2c(-c3ccc4cnccc4c3)nc3ccc(C(=O)NCc4cccc(C(N)=O)c4)cc32)C1 | binding, competition with immobilised ligand | 1 µM | 97 |
| N[C@@H]1CCN(c2nccc(-c3cnn4ncccc34)n2)C1 | binding | 1 µM | 39 |
| O=S(=O)(NC1CCC(c2cc(F)ccc2F)(S(=O)(=O)c2ccc(Cl)cc2)CC1)C(F)(F)F (centres unmarked) | cell-free assay, competition with immobilised ligand | 1 µM | 100 |
